Measurements reported in ChEMBL document CHEMBL1127787, “1,2,3-Triazole-[2',5'-bis-O-(tert-butyldimethylsilyl)-beta-D- ribofuranosyl]-3'-spiro-5"-(4"-amino-1",2"-oxathiole 2",2"-dioxide) (TSAO) analogues: synthesis and anti-HIV-1 activity” (J Med Chem, 1994).

What was measured:
[1] = system: MT4; assay: Tested for the cytotoxic concentration required to reduce the number of viable mock infected MT-4 cells; assay type: functional; conditions: Homo sapiens
Method in brief: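 Mock-infected MT-4 cells (5 × 10^5/mL) in RPMI-1640 with 10% FCS were exposed to compound dilutions (100 to 0.006 µg/mL). Viable cells were counted by trypan blue at day 5; about 150-200 cells were counted in controls. CC50 is the concentration that reduces viable cell number by 50%.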

[2] = system: MT4; assay: Tested for the inhibitory activity of HIV-1 infected MT-4 cells; assay type: functional, cell-based; conditions: Homo sapiens
Method in brief: (§1)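 MT-4 cells (5 × 10^5/mL) grown in RPMI-1640 with 10% FCS, 2 mM L-glutamine and 0.075% NaHCO3. Infected with HIV-1 or HIV-2 at 100 CCID50/mL and mixed with compound dilutions (100 to 0.006 µg/mL). After 5 days viable cells were counted by trypan blue staining. EC50 is the concentration that reduces viable-cell loss in infected cultures by 50%.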

[3] = system: MT4; assay: Tested for the inhibitory activity of HIV-2 infected MT-4 cells; assay type: functional, cell-based; conditions: Homo sapiens; method in brief: as §1
[4] = system: MT4; assay: Tested for the ratio between CC50 (MT-4) to EC50 (MT-4); assay type: functional, Homo sapiens
[5] = system: CCRF-CEM; assay: Tested for the inhibitory activity of virus induced giant cell formation in HIV-1 infected CEM cells; assay type: functional, cell-based; conditions: Homo sapiens
[6] = system: CCRF-CEM; assay: Tested for the inhibitory activity of virus induced giant cell formation in HIV-2 infected CEM cells; assay type: functional, cell-based; conditions: Homo sapiens

Compound | EC50 [5] [µM] | EC50 [6] [µM] | CC50 [1] [µM] | EC50 [2] [µM] | EC50 [3] [µM] | Ratio [4]
Cc1cn([C@H]2C[C@H](N=[N+]=[N-])[C@@H](CO)O2)c(=O)[nH]c1=O [ZIDOVUDINE] |  |  | 6 |  |  | 3000
COC(=O)c1cn([C@@H]2O[C@H](CO[Si](C)(C)C(C)(C)C)[C@@]3(OS(=O)(=O)C=C3NC(C)=O)[C@H]2O[Si](C)(C)C(C)(C)C)nn1 | 28 | > 32 | 56 | ≥ 32 | > 32 | <=1.7
Cc1cn([C@@H]2O[C@H](CO[Si](C)(C)C(C)(C)C)[C@@]3(OS(=O)(=O)C=C3N)[C@H]2O[Si](C)(C)C(C)(C)C)nn1 | 1.4 | > 6.9 | 23 | 2.8 | > 35 | 8.4
CCOC(OCC)c1cn([C@@H]2O[C@H](CO[Si](C)(C)C(C)(C)C)[C@@]3(OS(=O)(=O)C=C3N)[C@H]2O[Si](C)(C)C(C)(C)C)nn1 | > 150 | > 150 | > 150 | 73 | > 150 | >2.1
CCOC(=O)c1nnn([C@@H]2O[C@H](CO[Si](C)(C)C(C)(C)C)[C@@]3(OS(=O)(=O)C=C3N)[C@H]2O[Si](C)(C)C(C)(C)C)c1C(=O)OCC | 1.6 | > 60 | 55 | 3.8 | > 30 | 14.5
CCOC(=O)c1cnnn1[C@@H]1O[C@H](CO[Si](C)(C)C(C)(C)C)[C@@]2(OS(=O)(=O)C=C2N)[C@H]1O[Si](C)(C)C(C)(C)C | 1.3 | > 165 | > 165 | 3.2 | > 165 | >51
CCCCc1cnnn1[C@@H]1O[C@H](CO[Si](C)(C)C(C)(C)C)[C@@]2(OS(=O)(=O)C=C2N)[C@H]1O[Si](C)(C)C(C)(C)C | 1.5 | > 35 | ≥ 170 | 1.58 | > 170 | >=115
CCOC(OCC)c1cnnn1[C@@H]1O[C@H](CO[Si](C)(C)C(C)(C)C)[C@@]2(OS(=O)(=O)C=C2N)[C@H]1O[Si](C)(C)C(C)(C)C | > 150 | > 150 | > 150 | > 40 | > 40 | ><1
CC(C)(C)[Si](C)(C)OC[C@H]1O[C@@H](n2nncc2CBr)[C@H](O[Si](C)(C)C(C)(C)C)[C@]12OS(=O)(=O)C=C2N | > 1.3 | > 6 | 13 | ≥ 6 | > 6 | <2.1
CC(C)(C)[Si](C)(C)OC[C@H]1O[C@@H](n2ccnn2)[C@H](O[Si](C)(C)C(C)(C)C)[C@]12OS(=O)(=O)C=C2N | 3.4 | > 7.5 | 15 | 3.8 | > 7.5 | 4.1
CC(C)(C)[Si](C)(C)OC[C@H]1O[C@@H](n2cc([Si](C)(C)C)nn2)[C@H](O[Si](C)(C)C(C)(C)C)[C@]12OS(=O)(=O)C=C2N | 2.8 | > 2.6 | 9.5 | ≥ 6.6 | > 6.6 | <=1.44
CN(C)C(=O)c1cn([C@@H]2O[C@H](CO[Si](C)(C)C(C)(C)C)[C@@]3(OS(=O)(=O)C=C3N)[C@H]2O[Si](C)(C)C(C)(C)C)nn1 | 1.2 | > 7 | 12 | 0.42 | > 7 | 28.1
Cc1cn([C@@H]2O[C@H](CO[Si](C)(C)C(C)(C)C)C3(OS(=O)(=O)C=C3N)[C@H]2O[Si](C)(C)C(C)(C)C)c(=O)[nH]c1=O (some centres undefined) | 0.06 | > 20 | 14 |  | > 20 | 
COCc1cn([C@@H]2O[C@H](CO[Si](C)(C)C(C)(C)C)[C@@]3(OS(=O)(=O)C=C3N)[C@H]2O[Si](C)(C)C(C)(C)C)nn1 | 2.3 | > 70 | 73 | 27 | > 35 | 2.44
Cc1ccnc2c1NC(=O)c1cccnc1N2C1CC1 [NEVIRAPINE] | 0.11 | > 80 | > 80 | 0.12 | > 80 | >625
CCCCc1cn([C@@H]2O[C@H](CO[Si](C)(C)C(C)(C)C)[C@@]3(OS(=O)(=O)C=C3N)[C@H]2O[Si](C)(C)C(C)(C)C)nn1 | 1.5 | > 7 | 107 | 2.6 | > 170 | 41
CCCc1cnnn1[C@@H]1O[C@H](CO[Si](C)(C)C(C)(C)C)[C@@]2(OS(=O)(=O)C=C2N)[C@H]1O[Si](C)(C)C(C)(C)C | 3.9 | > 35 | > 175 | 3.13 | > 350 | >56
CC(C)(C)[Si](C)(C)OC[C@H]1O[C@@H](n2cc(CBr)nn2)[C@H](O[Si](C)(C)C(C)(C)C)[C@]12OS(=O)(=O)C=C2N | > 1.3 | > 1.3 | 14 | ≥ 6.5 | > 6.5 | <2.1

More lines, in order of falling EC50 [5], values ahead:

EC50 [5] [µM] | EC50 [6] [µM] | Compound | CC50 [1] [µM] | EC50 [2] [µM] | EC50 [3] [µM] | Ratio [4]
1.2 | > 7 | CNC(=O)c1cn([C@@H]2O[C@H](CO[Si](C)(C)C(C)(C)C)[C@@]3(OS(=O)(=O)C=C3N)[C@H]2O[Si](C)(C)C(C)(C)C)nn1 | 12 | 0.41 | > 7 | 28.8
1.1 | > 70 | CC(=O)c1cnnn1[C@@H]1O[C@H](CO[Si](C)(C)C(C)(C)C)[C@@]2(OS(=O)(=O)C=C2N)[C@H]1O[Si](C)(C)C(C)(C)C | 69 | 2.3 | > 35 | 30
1.1 | > 35 | CC(=O)c1cn([C@@H]2O[C@H](CO[Si](C)(C)C(C)(C)C)[C@@]3(OS(=O)(=O)C=C3N)[C@H]2O[Si](C)(C)C(C)(C)C)nn1 | 13 | 1.5 | > 7 | 8.6
0.9 | > 14 | COCc1cnnn1[C@@H]1O[C@H](CO[Si](C)(C)C(C)(C)C)[C@@]2(OS(=O)(=O)C=C2N)[C@H]1O[Si](C)(C)C(C)(C)C | 28 | 2.4 | > 7 | 11
0.9 | > 7 | CC(C)(C)[Si](C)(C)OC[C@H]1O[C@@H](n2cc(C(N)=O)nn2)[C@H](O[Si](C)(C)C(C)(C)C)[C@]12OS(=O)(=O)C=C2N | 15 | 1.2 | > 7 | 12.5
0.82 | > 7 | CC(C)(C)[Si](C)(C)OC[C@H]1O[C@@H](n2nncc2CCCCl)[C@H](O[Si](C)(C)C(C)(C)C)[C@]12OS(=O)(=O)C=C2N | 79 | 1.9 | > 164 | 40.6
0.66 | > 33 | CC(C)(C)[Si](C)(C)OC[C@H]1O[C@@H](n2cc(CCCCl)nn2)[C@H](O[Si](C)(C)C(C)(C)C)[C@]12OS(=O)(=O)C=C2N | 53 | 0.58 | > 170 | 91.4
0.53 | > 30 | COC(=O)c1nnn([C@@H]2O[C@H](CO[Si](C)(C)C(C)(C)C)[C@@]3(OS(=O)(=O)C=C3N)[C@H]2O[Si](C)(C)C(C)(C)C)c1C(=O)OC | 111 | 0.48 | > 150 | 231
0.18 | > 40 | COC(=O)c1cn([C@@H]2O[C@H](CO[Si](C)(C)C(C)(C)C)[C@@]3(OS(=O)(=O)C=C3N)[C@H]2O[Si](C)(C)C(C)(C)C)nn1 | ≥ 150 | 0.6 | > 150 | >=249
0.14 | > 7 | CC(C)(C)[Si](C)(C)OC[C@H]1O[C@@H](n2nncc2C(N)=O)[C@H](O[Si](C)(C)C(C)(C)C)[C@]12OS(=O)(=O)C=C2N | 15 | 0.52 | > 7 | 28.1
0.13 | > 40 | COC(=O)c1cnnn1[C@@H]1O[C@H](CO[Si](C)(C)C(C)(C)C)[C@@]2(OS(=O)(=O)C=C2N)[C@H]1O[Si](C)(C)C(C)(C)C | 128 | 0.9 | > 150 | 142
0.08 | > 7 | CNC(=O)c1cnnn1[C@@H]1O[C@H](CO[Si](C)(C)C(C)(C)C)[C@@]2(OS(=O)(=O)C=C2N)[C@H]1O[Si](C)(C)C(C)(C)C | 27 | 0.16 | > 7 | 171
